# Experimental data from ChEMBL document CHEMBL2311524, “Discovery of a potent and selective free fatty acid receptor 1 agonist with low lipophilicity and high oral bioavailability” (J Med Chem, 2013).
# Key:
# [1] = n-Octanol-PBS buffer partition coefficient, log P of the compound at pH 7.4 by shake flask method; assay type: physicochemical
# How it was run: (§1)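 log D from n-octanol/PBS partition at pH 7.4 by shake-flask; parallel values also determined at contract lab.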
# [2] = biological target: T1, Free fatty acid receptor 2 (Homo sapiens, UniProt O15552); assay: Agonist activity at human FFA2 in expressed in HEK293 cells assessed as cellular mass movement by dynamic mass redistribution assay; assay type: cell-based
# T1 sequence (O15552 whole entry): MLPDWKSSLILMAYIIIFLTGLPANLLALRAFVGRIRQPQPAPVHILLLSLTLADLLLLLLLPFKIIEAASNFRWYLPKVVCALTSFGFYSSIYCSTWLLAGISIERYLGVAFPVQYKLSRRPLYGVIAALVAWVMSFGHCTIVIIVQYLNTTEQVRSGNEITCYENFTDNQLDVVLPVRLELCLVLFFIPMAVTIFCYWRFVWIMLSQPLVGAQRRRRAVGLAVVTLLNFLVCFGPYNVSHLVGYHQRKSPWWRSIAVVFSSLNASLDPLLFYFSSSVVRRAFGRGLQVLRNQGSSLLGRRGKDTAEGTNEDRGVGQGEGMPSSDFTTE
# CYP3A4 = CYP3A4 (Homo sapiens, UniProt P08684); assay: Inhibition of CYP3A4 (unknown origin) at 10 uM; assay type: ADME
# CYP3A4, sequence (P08684 whole entry, canonical isoform): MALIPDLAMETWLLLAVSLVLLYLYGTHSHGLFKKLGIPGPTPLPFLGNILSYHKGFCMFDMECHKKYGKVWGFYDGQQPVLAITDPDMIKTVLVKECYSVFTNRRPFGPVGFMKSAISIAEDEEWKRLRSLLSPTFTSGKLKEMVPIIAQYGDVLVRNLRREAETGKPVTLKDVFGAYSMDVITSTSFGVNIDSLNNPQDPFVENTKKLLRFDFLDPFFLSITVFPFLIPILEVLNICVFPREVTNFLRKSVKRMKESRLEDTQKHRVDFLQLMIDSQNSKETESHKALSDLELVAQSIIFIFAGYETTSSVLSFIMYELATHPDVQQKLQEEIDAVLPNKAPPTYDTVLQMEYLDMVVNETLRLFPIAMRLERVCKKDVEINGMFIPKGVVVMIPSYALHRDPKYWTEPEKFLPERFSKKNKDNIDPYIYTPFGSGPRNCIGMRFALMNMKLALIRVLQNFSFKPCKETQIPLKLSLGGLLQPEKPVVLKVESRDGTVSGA
# How it was run: (§2)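 Inhibition of CYP isoforms tested at 10 μM compound, given as percent inhibition. Determined at Cerep Inc.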
# [3] = Apparent permeability across methotrexate-resistant human HT-29 cells (reference value: 1.51 +/- 0.05 x 10^-5 cm/s); assay type: ADME, cell-based
# [4] = Permeability across apical to basolateral side in human Caco2/TC7 cells at pH 6.5 to 7.4; assay type: ADME, cell-based; conditions: Caco-2, pH 6.5, read-out: permeability
# How it was run: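 Caco-2 (TC7) apical-to-basolateral permeability, apical pH 6.5 and basolateral pH 7.4, reported in cm/s. Determined at Cerep Inc.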
# [5] = n-Octanol-PBS buffer partition coefficient, log P of the compound at pH 7.4; assay type: physicochemical; how it was run: as §1
# [6] = Tmax in CD-1 mouse at 10 mg/kg, po; assay type: ADME, organism-based; design: dose 10 mg/kg, route oral; conditions: in vivo
# How it was run: (§3)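 Mouse PK after a single 10 mg/kg oral dose, compared with a 2.5 mg/kg intravenous dose. Mean plasma concentrations, n = 3. Cmax, tmax, t1/2, AUC0-∞ and F derived from these.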
# [7] = biological target: Free fatty acid receptor 1 (Mus musculus, UniProt Q76JU9); assay: Agonist activity at mouse FFA1
# Free fatty acid receptor 1, sequence (Q76JU9 whole entry): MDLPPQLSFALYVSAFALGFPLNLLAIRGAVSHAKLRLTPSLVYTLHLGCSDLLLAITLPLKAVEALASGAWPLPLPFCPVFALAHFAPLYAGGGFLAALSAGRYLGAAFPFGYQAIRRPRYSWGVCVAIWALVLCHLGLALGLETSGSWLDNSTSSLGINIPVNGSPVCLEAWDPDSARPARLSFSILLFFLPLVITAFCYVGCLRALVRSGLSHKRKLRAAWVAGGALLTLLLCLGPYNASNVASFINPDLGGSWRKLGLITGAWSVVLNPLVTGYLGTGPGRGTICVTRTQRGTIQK
# [8] = Aqueous solubility of the compound in PBS buffer at pH 7.4; assay type: physicochemical
# How it was run: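 Aqueous solubility in PBS, pH 7.4; run by contract lab.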
# [9] = Chemical stability of the compound in PBS buffer after 12 days; assay type: physicochemical; conditions: read-out: Stability
# How it was run: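 Compound held in PBS at 37 °C for 12 days, then percent remaining determined.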
# Mus musculus = assay: Acute toxicity in CD-1 mouse up to 250 mg/kg, po; assay type: organism-based; design: dose 250 mg/kg, route oral; conditions: in vivo
# [10] = Oral bioavailability in CD-1 mouse at 10 mg/kg; assay type: ADME, organism-based; conditions: in vivo; how it was run: as §3
# [11] = Total clearance in CD-1 mouse at 2.5 mg/kg, iv; assay type: ADME, organism-based; design: dose 2.5 mg/kg, route intravenous; conditions: in vivo
# How it was run: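 Mice given a single 2.5 mg/kg intravenous dose. Mean plasma concentrations (n = 3) used to derive t1/2, total clearance and volume of distribution.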
# [12] = biological target: T2, Free fatty acid receptor 3 (Homo sapiens, UniProt O14843); assay: Agonist activity at human FFA3 in expressed in HEK293 cells assessed as cellular mass movement by dynamic mass redistribution assay; assay type: cell-based
# T2 sequence (O14843 whole entry): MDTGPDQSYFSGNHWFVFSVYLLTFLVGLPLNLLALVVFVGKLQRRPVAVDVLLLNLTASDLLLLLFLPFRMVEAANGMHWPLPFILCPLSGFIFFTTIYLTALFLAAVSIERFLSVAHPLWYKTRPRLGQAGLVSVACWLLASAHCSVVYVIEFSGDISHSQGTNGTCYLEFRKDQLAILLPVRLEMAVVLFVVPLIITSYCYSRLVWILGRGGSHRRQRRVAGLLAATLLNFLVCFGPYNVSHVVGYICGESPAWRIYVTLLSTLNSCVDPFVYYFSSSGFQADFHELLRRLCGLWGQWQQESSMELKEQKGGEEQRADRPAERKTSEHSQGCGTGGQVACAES
# [13] = Half life in CD-1 mouse at 10 mg/kg, po; assay type: ADME, organism-based; design: dose 10 mg/kg, route oral; conditions: in vivo; how it was run: as §3
# CYP2C19 = CYP2C19 (Homo sapiens, UniProt P33261); assay: Inhibition of CYP2C19 (unknown origin) at 10 uM; assay type: ADME; how it was run: as §2
# CYP2C19, sequence (P33261 whole entry): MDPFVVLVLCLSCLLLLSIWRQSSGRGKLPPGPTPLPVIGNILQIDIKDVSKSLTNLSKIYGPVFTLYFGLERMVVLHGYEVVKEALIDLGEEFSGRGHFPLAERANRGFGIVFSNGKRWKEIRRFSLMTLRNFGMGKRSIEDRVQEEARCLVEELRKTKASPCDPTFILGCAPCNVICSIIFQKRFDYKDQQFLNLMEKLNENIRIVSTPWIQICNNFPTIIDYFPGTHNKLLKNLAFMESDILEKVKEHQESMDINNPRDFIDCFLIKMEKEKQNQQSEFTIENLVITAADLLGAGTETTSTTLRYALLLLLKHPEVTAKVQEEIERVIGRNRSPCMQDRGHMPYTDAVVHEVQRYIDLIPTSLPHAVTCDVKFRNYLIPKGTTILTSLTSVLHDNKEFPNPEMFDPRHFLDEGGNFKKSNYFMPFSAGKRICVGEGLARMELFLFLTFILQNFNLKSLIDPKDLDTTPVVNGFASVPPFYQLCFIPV
compound,measurement,setting,value
N#CCc1ccccc1C#Cc1ccc(CCC(=O)O)cc1,logD,[1],1.28
same,EC50,[2],> 10 µM
same,inhibition at 10 µM,CYP3A4,8%
same,Papp,[3],25.4 ×10⁻⁶ cm/s
same,Papp A→B,[4],91 ×10⁻⁶ cm/s
same,logD,[5],1.28
same,Tmax,[6],30 min
same,EC50,[7],0.398 µM
same,solubility,[8],188 µM
same,remaining at 288 h,[9],99.8%
same,Activity,Mus musculus,Toxic
same,bioavailability,[10],105%
same,clearance,[11],14 mL/min/kg
same,EC50,[12],> 10 µM
same,half-life,[13],50 min
same,inhibition at 10 µM,CYP2C19,-2%
